The source of these data is ChEMBL document CHEMBL1944565, “Exploration of α-aminophosphonate N-derivatives as novel, potent and selective inhibitors of protein tyrosine phosphatases” (Eur J Med Chem, 2012).

For assay [1], the target named is T1, Tyrosine-protein phosphatase non-receptor type 1 (Homo sapiens, UniProt P18031).
T1 sequence (P18031 whole entry): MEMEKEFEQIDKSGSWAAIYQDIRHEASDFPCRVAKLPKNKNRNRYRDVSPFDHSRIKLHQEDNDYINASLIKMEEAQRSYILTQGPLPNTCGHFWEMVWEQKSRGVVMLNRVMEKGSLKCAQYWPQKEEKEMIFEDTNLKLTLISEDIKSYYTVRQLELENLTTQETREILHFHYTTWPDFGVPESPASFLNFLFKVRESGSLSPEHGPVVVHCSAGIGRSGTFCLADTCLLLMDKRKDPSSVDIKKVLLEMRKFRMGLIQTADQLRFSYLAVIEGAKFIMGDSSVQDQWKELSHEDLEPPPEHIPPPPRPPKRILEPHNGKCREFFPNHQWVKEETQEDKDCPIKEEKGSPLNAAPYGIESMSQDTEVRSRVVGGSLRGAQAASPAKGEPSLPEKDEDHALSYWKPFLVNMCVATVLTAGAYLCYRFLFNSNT
Kind of assay: Inhibition of human PTP1B using p-nitrophenol phosphate as substrate incubated for 35 mins prior to substrate addition measured after 30 mins by spectrophotometry. In outline:
(§1)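 Recombinant human phosphatase, expressed and purified, in 20 mM MOPS pH 7.2 with 50 mM NaCl. Preincubated with inhibitor at various concentrations for 35 min at 37 °C. p-NPP (0.1 M stock) added and reaction run about 30 min, then stopped with 2 M NaOH.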

In assay [2] the target is T2, Tyrosine-protein phosphatase non-receptor type 2 (Homo sapiens, UniProt P17706).
T2 sequence (P17706 whole entry): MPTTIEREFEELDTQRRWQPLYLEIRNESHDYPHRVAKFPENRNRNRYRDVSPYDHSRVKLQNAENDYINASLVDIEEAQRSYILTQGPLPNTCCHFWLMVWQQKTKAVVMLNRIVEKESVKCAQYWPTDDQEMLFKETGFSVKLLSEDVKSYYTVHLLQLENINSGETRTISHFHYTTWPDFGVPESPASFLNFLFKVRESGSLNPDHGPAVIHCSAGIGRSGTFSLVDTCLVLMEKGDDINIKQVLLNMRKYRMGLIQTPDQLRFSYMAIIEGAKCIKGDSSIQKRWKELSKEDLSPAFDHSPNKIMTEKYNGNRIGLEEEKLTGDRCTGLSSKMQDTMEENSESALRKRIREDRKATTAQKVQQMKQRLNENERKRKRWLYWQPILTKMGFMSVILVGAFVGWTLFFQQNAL
Kind of assay: Inhibition of human TCPTP using p-nitrophenol phosphate as substrate incubated for 35 mins prior to substrate addition measured after 30 mins by spectrophotometry. Summed up:
as §1

Assay [3] deals with T3, Tyrosine-protein phosphatase non-receptor type 9 (Homo sapiens, UniProt P43378).
T3 sequence (P43378 whole entry): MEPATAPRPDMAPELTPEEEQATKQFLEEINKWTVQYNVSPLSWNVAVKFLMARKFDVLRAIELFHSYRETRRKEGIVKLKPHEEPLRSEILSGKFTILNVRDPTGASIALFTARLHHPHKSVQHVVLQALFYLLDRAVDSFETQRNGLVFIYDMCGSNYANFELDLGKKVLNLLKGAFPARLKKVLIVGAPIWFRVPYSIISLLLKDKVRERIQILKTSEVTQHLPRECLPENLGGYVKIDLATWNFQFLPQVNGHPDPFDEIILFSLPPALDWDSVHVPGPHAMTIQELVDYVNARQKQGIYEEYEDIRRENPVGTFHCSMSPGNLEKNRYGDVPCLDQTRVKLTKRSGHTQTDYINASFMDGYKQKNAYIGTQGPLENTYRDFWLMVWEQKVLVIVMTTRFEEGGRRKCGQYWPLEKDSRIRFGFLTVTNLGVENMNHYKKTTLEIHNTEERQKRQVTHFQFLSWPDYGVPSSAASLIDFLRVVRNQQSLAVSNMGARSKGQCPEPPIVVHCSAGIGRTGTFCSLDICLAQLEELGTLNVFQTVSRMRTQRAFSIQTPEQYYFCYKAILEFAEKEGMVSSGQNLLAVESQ
Kind of assay: Inhibition of human PTP-MEG2 using p-nitrophenol phosphate as substrate incubated for 35 mins prior to substrate addition measured after 30 mins by spectrophotometry. In outline: as §1

Assay [4] has as its target Tyrosine-protein phosphatase non-receptor type 6 (Homo sapiens, UniProt P29350). Description: Inhibition of human SHP1 using p-nitrophenol phosphate as substrate incubated for 35 mins prior to substrate addition measured after 30 mins by spectrophotometry. Summed up: as §1
Assay [5] deals with T4, Tyrosine-protein phosphatase non-receptor type 11 (Homo sapiens, UniProt Q06124).
T4 sequence (Q06124 whole entry): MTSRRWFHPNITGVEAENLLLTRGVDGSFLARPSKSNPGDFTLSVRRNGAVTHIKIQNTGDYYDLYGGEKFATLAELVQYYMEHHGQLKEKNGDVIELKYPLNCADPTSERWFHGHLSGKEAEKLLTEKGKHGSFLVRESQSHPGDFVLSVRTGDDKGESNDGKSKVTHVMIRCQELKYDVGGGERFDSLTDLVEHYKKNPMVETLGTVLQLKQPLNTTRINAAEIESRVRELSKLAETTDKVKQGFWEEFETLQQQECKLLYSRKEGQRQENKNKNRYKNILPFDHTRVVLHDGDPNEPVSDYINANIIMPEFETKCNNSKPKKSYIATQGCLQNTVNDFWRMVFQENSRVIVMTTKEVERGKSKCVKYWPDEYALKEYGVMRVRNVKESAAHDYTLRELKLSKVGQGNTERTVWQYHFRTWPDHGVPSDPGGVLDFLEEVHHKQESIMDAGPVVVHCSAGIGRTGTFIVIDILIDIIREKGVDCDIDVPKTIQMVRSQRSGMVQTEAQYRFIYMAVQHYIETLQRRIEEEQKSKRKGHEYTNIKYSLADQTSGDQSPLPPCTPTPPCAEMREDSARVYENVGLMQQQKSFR
Kind of assay: Inhibition of human SHP2 using p-nitrophenol phosphate as substrate incubated for 35 mins prior to substrate addition measured after 30 mins by spectrophotometry. Summed up: as §1

Assay [6] concerns HepG2. Description: Cytotoxicity against human HepG2 cells after 48 hrs by MTT assay. In kind it is functional, cell-based. In outline:
(§2)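 HepG2 or MCF7 cells in DMEM with 10% FBS and penicillin/streptomycin, 37 °C, 5% CO2. Plated overnight, then exposed to a range of concentrations for 48 h with DMSO held at 1.0% in samples and control. MTT (5 mg/mL stock) added for 4 h at 37 °C, formazan dissolved in DMSO, OD read at 490 nm. Viability % = T/C × 100, averaged over six wells.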

For another assay, the system named is MCF7. Description: Cytotoxicity against human MCF7 cells after 48 hrs by MTT assay. In kind it is functional, cell-based. Summed up: as §2
Assay [7] concerns HepG2. Description: Induction of apoptosis in human HepG2 cells at 50 uM after 48 hrs by AnnexinV-FITC/PI flow cytometric analysis. In kind it is functional, cell-based. In outline:
(§3)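 HepG2 cells exposed to 50, 100 or 300 μM for 48 h. Harvested, washed twice in ice-cold 0.85% NaCl, then resuspended in binding buffer with Annexin V-FITC and PI. Stained 15 min in the dark at room temperature and analysed by flow cytometry within 1 h. Viable, early/late apoptotic and necrotic fractions quantified from annexin V binding and PI uptake; mean ± SD, n = 3.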
(A flow cytometer gives signals particle by particle.)

For assay [8], the system named is HepG2. Kind of assay: Induction of apoptosis in human HepG2 cells assessed as apoptotic cells at 100 uM after 48 hrs by AnnexinV-FITC/PI flow cytometric analysis. It is filed as functional. In outline: as §3
Assay [9] concerns HepG2. Kind of assay: Induction of necrosis in human HepG2 cells assessed as necrotic cells at 100 uM after 48 hrs by AnnexinV-FITC/PI flow cytometric analysis. It is filed as functional. In outline: as §3
Assay [10] has as its system HepG2. Description: Induction of apoptosis in human HepG2 cells assessed as apoptotic cells at 300 uM after 48 hrs by AnnexinV-FITC/PI flow cytometric analysis. It is filed as functional. In outline: as §3
Assay [11] relates to HepG2. Description: Induction of necrosis in human HepG2 cells assessed as necrotic cells at 300 uM after 48 hrs by AnnexinV-FITC/PI flow cytometric analysis. In kind it is functional. Summed up:
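HepG2 cells grown in DMEM with 10% FBS and penicillin/streptomycin at 37 °C under 5% CO2, then exposed for 48 h to three concentrations (50, 100, 300). Cells were washed twice in ice-cold 0.85% NaCl and stained with annexin V-FITC and PI in binding buffer for 15 min in the dark at room temperature. Flow cytometry within 1 h sorted necrotic cells by annexin V binding and PI uptake; mean ± SD, n = 3.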

Assay [12] addresses T5, Tyrosine-protein phosphatase non-receptor type 1 (Homo sapiens) (UniProt P18031).
T5 sequence (whole entry): T1 sequence (P18031 whole entry)

The target of assay [13] is T5, Tyrosine-protein phosphatase non-receptor type 1 (Homo sapiens). The source holds these as a separate data set.
For assay [14] the target is unchanged. The source holds these as a separate data set.

SMILES strings stand for the structures. Activity calls are given as the source filed them. The rule behind the calls is not given here.

Sequence of Tyrosine-protein phosphatase non-receptor type 6 (P29350 whole entry): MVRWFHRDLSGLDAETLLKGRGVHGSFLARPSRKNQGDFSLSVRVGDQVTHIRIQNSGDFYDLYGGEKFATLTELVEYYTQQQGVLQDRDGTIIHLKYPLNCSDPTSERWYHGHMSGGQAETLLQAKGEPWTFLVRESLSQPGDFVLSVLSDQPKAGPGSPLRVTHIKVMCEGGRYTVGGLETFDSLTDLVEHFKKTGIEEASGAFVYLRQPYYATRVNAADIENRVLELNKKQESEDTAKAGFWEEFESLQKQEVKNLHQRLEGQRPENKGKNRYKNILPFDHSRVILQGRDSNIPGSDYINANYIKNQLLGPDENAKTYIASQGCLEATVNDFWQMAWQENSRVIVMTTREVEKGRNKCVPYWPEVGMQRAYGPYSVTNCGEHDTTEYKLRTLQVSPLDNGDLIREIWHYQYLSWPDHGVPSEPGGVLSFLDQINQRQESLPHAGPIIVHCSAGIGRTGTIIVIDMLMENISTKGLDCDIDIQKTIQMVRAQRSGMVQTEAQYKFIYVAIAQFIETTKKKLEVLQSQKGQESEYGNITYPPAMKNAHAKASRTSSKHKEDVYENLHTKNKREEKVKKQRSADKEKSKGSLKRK

For orientation: IC50 means the concentration needed to halve the response being measured. A higher IC50 goes with weaker potency in that assay. As to `O=P(O)(O)[C@H](Nc1ccc(O)cc1)c1ccccc1O`, the IC50 in assay [1] is 6.64 µM; in assay [2] it was 14.4 µM; in assay [3], 160 µM; in assay [4], more than 10000 µM; in assay [5], more than 10000 µM. The Activity entry in the assay with HepG2 [6] was “Dose-dependent effect”; in the assay on MCF7 it was “Dose-dependent effect”; in the assay on HepG2 [8] it was 7.2%; with HepG2 [9] it was 1.9%; with HepG2 [10], 69.7%; in the assay with HepG2 [11] it was 22.7%. Also, the result with HepG2 [7] was inactive. Moreover, the Kic in assay [12] came to 4.4 µM. Moreover, the values for the Ka in [13] and in [14] were 2.23 ×10⁵ /M and 2.27 ×10⁵ /M, respectively.
